Reference: article PMC6357737 (Science Advances, 2019)
pIC50: −log10 of the molar value.

Columns and labels:
CK2 [1] = biological target: T1, CK2 (Homo sapiens, UniProt P19784+P68400); experiment: Cellular CK2 activity, anti-phospho CK2 substrate immunoblot, HEK293T; format: cell-based; settings: HEK293T cells, 24 hours, various concentrations
Bmal1-dLuc U2OS cells = experiment: Cell-based circadian assay, Bmal1-dLuc reporter; set-up: species or system human
In short: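 Stable U2OS Bmal1-dLuc cells were seeded at 3000 per well in DMEM/10% FBS. After 2 days, B27/HEPES explant medium with 0.2 or 1 mM luciferin (pH 7.2) was added, plus compound (final 0.7% DMSO). Luminescence was read every 100 min for 5 days, first day excluded. Period came from curve fitting; intensity was averaged over the run; n = 4. LogEC50 was from sigmoidal fits of threefold 12-point series.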

CK2 [2] = biological target: CK2 (Homo sapiens, UniProt P68400); experiment: biochemical
Caki-2 = experiment: Proliferation assay of RCC line Caki-2; format: cell-based, human; settings: Caki-2, 2 days
In short: (§1)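 Lines were kept in RPMI-1640/10% FBS and plated 1 day before treatment. Seeding per well: Caki-2 and A704 at 2.0 × 10^4; 786-O, A498, 769-P and ACHN at 1.0 × 10^4; RCC4+vec at 0.7 × 10^4; RCC4+VHL at 0.8 × 10^4. Two days after dosing, cells were stained with Hoechst 33342 (2 μg/ml, 1 h) and counted by imaging.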

A704 = experiment: Proliferation assay of RCC line A704; format: cell-based, human; settings: A704, 2 days
In short: as §1

ACHN = experiment: Proliferation assay of RCC line ACHN; format: cell-based, human; settings: 2 days
In short: as §1

OCI-AML3 = experiment: Proliferation assay of OCI-AML3 cells; format: cell-based, human; settings: OCI-AML3, 4 days
In short: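 OCI-AML3 cells were kept in MEM alpha/20% FBS, plated at 1.0 × 10^4 per well with compound, and incubated at 37°C for 4 days. Viability was read with Cell Counting Kit-8.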

[3] = test system: cells differentiated from Per2::LucSV knock-in ES cells; experiment: Circadian assay in differentiated ES cells; format: cell-based, mouse
In short: (§2)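 ES cells were kept on feeder fibroblasts; Per2 was disrupted by CRISPR-Cas9 in Bmal1-Luc ES cells. Embryoid bodies formed over 2 days in low-attachment wells, then grew 26 days on gelatin. On day 28, cells got 100 nM dexamethasone for 1 h, then 0.2 mM luciferin with compound. Luminescence was integrated 1 min every 20 min; period came from sine-wave fitting. Replicates: Per2::LucSV n = 4; Per2 knockout versus wild-type n = 3 to 4.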

PER2 = experiment: Phosphoproteomics of Flag-tagged PER2 in HEK293T cells; format: cell-based, mouse; settings: full-length PER2, 8 μM, 24 h (table S1)
In short: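 HEK293T cells were reverse-transfected (Lipofectamine 2000) with C-terminal 3XFlag-tagged mouse PER2 plus CK2α. After 24 h, they received 0 or 8 μM compound for 24 h. Lysis was in 1% NP-40 buffer (pH 8.0) with phosphatase inhibitors, followed by anti-Flag immunoprecipitation and LC-MS/MS after four-protease digestion. Phosphorylation was expressed as phosphopeptide/total peptide spectra, and the effect as the treated/control ratio.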

[4] = test system: Per2 knockout cells differentiated from ES cells; experiment: Circadian assay in Per2 knockout cells differentiated from Bmal1-Luc ES cells; format: cell-based, mouse
In short: as §2

[5] = test system: MLL-AF9 tissues (spleen and bone marrow explants); format: cell-based, mouse; settings: MLL-AF9 tissues relative to the control
In short: (§3)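 Explants: spleen and bone marrow from transplant mice. MLL-AF9 leukemia cells derived from Per2::Luc bone marrow were serially transplanted into nonreporter C57BL/6J mice. Controls were C57BL/6J recipients of Per2::Luc bone marrow, used 3 months later. Tissue was cultured in luciferin explant medium with compound (0.24% DMSO final). Luminescence was read every 30 min for 5 days, first day excluded. Period was curve-fitted; intensity was averaged over the run. MLL-AF9 n = 11; control n = 10 to 20.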

A498 = experiment: Proliferation assay of RCC line A498; format: cell-based, human; settings: A498, 2 days
In short: as §1

Per2-dLuc U2OS cells = experiment: Cell-based circadian assay, Per2-dLuc reporter; set-up: species or system human
[6] = test system: 59 kinases from a variety of classes; experiment: Kinase profiling, panel of 60 kinases; format: biochemical; settings: 5 μM
[7] = test system: control spleen and bone marrow explants; experiment: Per2::Luc rhythms in control spleen and bone marrow explants; format: cell-based, mouse
In short: as §3

MLL-AF9 leukemia cells = experiment: Proliferation assay of MLL-AF9 leukemia cells; format: cell-based; settings: mouse MLL-AF9 leukemia cells, 2 days
In short: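 GFP-positive MLL-AF9 leukemia cells were taken from leukemic mouse bone marrow and kept in IMDM/10% FBS with SCF 20 ng/ml and mIL-3, mIL-6 and GM-CSF at 10 ng/ml each. Cells were plated at 2.0 × 10^4 per well with compound, incubated at 37°C for 2 days, then counted by flow cytometry.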

CK2 [8] = biological target: T1, CK2; experiment: Cellular CK2 activity, anti-phospho CK2 substrate immunoblot, U2OS; format: cell-based; settings: U2OS cells, 24 hours, concentrations similar to those that affected circadian period
RCC4+vec = experiment: Proliferation assay of RCC line RCC4+vec; format: cell-based, human; settings: 2 days
In short: as §1

PKA (protein kinase A) = experiment: Anti-phospho PKA substrate immunoblot, HEK293T; format: cell-based, human; settings: HEK293T cells, 24 hours
In short: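 HEK293T cells exposed to a range of test compound concentrations for 24 hours. Lysates were immunoblotted with anti-phospho CK2 substrate antibody, then the membrane was reprobed with anti-phospho PKA substrate and anti-β-actin antibodies.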

CKIα = CKIα (Homo sapiens, UniProt P48729); experiment: In vitro CKIα kinase assay; format: biochemical
CLK2 = CLK2 (Homo sapiens, UniProt P49760); experiment: In vitro CLK2 kinase assay; format: biochemical
RCC4+VHL = experiment: Proliferation assay of RCC line RCC4+VHL; format: cell-based, human; settings: 2 days
In short: as §1

PIM2 = PIM2 (Homo sapiens, UniProt Q9P1W9); experiment: In vitro PIM2 kinase assay; format: biochemical
In short: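 Kinase-Glo assay measuring remaining ATP. Compound was added (final 5% DMSO) and reactions were started with ATP (final 3 μM). PIM2 ran at 30°C for 3 h. The CK2 comparator used CK2 (1.5 ng/μl) with 50 μM substrate peptide in 40 mM tris, 10 mM MgCl2, 0.5 mM DTT, 150 mM NaCl, pH 7.5, at 37°C for 1.5 h.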

GSK-3β = GSK-3β (Homo sapiens, UniProt P49841); experiment: Kinase profiling; format: biochemical; settings: 5 μM
[9] = test system: CK2α (CSNK2A1), CK2α′ (CSNK2A2), CK2β (CSNK2B), and GSK-3β (GSK3B); format: binding, human; settings: U2OS cell lysate, 50 μM free compound
In short: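 Unsynchronized confluent U2OS cells (1.6 × 10^8) were Dounce-homogenized in MOPS/EGTA/MgCl2/DTT buffer (pH 7.2) and sonicated. NP-40 was added to 0.5%, and the extract was cleared at 14,000g. Halves were preincubated with 0 or 50 μM free compound (0.5% DMSO) at 4°C for 30 min, then with the agarose-conjugated probe for 1 h. Bound proteins were in-gel digested for nanoLC-MS/MS; two independent experiments.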

[10] = test system: lung explants from Per2::Luc mice; experiment: Circadian rhythms in lung explants; format: cell-based, mouse
In short: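 Lung pieces from Per2::Luc knock-in mice were cultured in luciferin-containing explant medium with compound (final 0.24% DMSO). Luminescence was recorded every 30 min for 5 days, excluding the first day. Period was derived by curve fitting.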

[11] = biological target: recombinant CK2 (α2β2 tetramer) (Homo sapiens, UniProt P68400); format: binding; settings: recombinant CK2, agarose-conjugated GO457, immunoblot
[12] = test system: LSK hematopoietic progenitor cells; experiment: Proliferation assay of LSK hematopoietic progenitor cells; format: cell-based, mouse; settings: LSK hematopoietic progenitor cells (normal counterpart), 2 days
In short: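 LSK progenitors were maintained in StemSpan with SCF and TPO (100 ng/ml each). Cells were plated at 1.0 × 10^4 per well with compound, held at 37°C for 2 days, then counted by flow cytometry.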

769-P = experiment: Proliferation assay of RCC line 769-P; format: cell-based, human; settings: 2 days
In short: as §1

CKIδ = CKIδ (Homo sapiens, UniProt P48730); experiment: In vitro CKIδ kinase assay; format: biochemical
BMAL1 S90 = BMAL1 S90 phosphorylation immunoblot in NIH-3T3 cells; format: cell-based, mouse; settings: 10 μM, different times
In short: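 NIH-3T3 cells were exposed to 10 μM test compound for varying times. Lysates were immunoprecipitated with anti-BMAL1 antibody, then immunoblotted with anti-P-BMAL1-S90 and anti-BMAL1 antibodies. Protein was quantified by Bradford.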

CRY1 = CRY1 (Mus musculus, UniProt P97784); experiment: CRY1 degradation assay; format: cell-based; settings: CRY1-LUC HEK293 cells, 24 h
786-O = experiment: Proliferation assay of RCC line 786-O; format: cell-based, human; settings: 2 days
In short: as §1

T1 sequence (P68400 whole entry): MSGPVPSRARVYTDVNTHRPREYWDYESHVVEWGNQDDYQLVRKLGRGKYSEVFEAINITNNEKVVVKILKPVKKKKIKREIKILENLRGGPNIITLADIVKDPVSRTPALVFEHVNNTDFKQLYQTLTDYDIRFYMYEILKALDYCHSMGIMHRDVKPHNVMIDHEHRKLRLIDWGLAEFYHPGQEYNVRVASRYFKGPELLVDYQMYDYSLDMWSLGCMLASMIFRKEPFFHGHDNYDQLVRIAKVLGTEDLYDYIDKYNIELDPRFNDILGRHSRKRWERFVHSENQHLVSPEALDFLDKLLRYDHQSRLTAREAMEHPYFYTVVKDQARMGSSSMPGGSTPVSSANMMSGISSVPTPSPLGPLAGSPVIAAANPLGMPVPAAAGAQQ
T1 sequence (P19784 whole entry): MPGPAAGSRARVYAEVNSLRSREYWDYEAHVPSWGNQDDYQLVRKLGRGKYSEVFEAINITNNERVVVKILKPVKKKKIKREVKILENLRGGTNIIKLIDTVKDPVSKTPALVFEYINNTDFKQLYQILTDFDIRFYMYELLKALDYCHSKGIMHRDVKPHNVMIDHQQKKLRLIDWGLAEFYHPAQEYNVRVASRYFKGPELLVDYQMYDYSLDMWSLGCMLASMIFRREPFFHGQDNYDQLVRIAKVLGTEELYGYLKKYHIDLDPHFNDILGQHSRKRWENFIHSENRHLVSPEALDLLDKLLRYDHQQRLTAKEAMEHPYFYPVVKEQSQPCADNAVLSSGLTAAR
T1 sequence (P67870 whole entry partner): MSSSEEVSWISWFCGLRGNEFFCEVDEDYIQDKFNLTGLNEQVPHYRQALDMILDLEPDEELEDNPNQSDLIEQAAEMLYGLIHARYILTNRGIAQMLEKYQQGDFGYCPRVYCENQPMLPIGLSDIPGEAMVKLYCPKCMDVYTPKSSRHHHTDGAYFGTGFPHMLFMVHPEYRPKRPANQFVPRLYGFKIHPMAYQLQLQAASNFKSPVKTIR
PIM2, sequence (Q9P1W9 whole entry): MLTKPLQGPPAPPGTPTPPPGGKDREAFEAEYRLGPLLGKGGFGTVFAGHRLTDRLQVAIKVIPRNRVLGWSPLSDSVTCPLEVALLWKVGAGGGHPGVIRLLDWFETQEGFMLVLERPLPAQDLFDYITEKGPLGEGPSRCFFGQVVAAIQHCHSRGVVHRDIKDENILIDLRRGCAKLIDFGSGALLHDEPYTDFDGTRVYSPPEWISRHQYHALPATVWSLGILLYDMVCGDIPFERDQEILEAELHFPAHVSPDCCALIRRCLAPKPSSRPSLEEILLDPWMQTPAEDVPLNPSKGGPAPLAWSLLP
CK2 (Homo sapiens, UniProt P68400), sequence (P68400 whole entry): as the sequence (P68400 whole entry) above
CK2 (Homo sapiens, UniProt P68400), sequence (P67870 whole entry partner): as the sequence (P67870 whole entry partner) above
CKIδ, sequence (P48730 whole entry, species assumed): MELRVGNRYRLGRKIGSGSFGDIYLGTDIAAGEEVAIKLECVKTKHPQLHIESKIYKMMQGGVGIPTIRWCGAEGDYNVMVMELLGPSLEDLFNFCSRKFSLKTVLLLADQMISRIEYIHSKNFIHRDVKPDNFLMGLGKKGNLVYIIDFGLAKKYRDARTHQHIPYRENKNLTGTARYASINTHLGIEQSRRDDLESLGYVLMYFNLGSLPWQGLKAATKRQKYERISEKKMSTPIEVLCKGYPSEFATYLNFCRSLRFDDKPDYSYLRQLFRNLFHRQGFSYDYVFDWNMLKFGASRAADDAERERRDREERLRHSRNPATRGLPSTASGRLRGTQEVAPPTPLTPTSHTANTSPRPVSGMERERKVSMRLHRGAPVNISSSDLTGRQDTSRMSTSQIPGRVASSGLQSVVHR
CLK2, sequence (P49760 whole entry): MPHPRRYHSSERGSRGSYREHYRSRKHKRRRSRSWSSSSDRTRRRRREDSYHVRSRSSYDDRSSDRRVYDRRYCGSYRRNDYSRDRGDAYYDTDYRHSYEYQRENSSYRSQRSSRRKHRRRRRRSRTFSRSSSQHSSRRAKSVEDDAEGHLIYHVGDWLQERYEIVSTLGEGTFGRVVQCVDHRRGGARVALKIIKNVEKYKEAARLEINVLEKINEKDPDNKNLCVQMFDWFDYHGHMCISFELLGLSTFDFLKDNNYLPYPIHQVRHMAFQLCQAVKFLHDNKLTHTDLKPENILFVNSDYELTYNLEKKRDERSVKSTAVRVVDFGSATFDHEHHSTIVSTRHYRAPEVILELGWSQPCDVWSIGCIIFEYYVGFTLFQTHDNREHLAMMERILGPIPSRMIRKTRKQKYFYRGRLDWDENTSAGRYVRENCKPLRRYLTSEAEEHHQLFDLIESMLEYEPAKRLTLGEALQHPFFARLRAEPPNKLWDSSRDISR
CRY1, sequence (P97784 whole entry): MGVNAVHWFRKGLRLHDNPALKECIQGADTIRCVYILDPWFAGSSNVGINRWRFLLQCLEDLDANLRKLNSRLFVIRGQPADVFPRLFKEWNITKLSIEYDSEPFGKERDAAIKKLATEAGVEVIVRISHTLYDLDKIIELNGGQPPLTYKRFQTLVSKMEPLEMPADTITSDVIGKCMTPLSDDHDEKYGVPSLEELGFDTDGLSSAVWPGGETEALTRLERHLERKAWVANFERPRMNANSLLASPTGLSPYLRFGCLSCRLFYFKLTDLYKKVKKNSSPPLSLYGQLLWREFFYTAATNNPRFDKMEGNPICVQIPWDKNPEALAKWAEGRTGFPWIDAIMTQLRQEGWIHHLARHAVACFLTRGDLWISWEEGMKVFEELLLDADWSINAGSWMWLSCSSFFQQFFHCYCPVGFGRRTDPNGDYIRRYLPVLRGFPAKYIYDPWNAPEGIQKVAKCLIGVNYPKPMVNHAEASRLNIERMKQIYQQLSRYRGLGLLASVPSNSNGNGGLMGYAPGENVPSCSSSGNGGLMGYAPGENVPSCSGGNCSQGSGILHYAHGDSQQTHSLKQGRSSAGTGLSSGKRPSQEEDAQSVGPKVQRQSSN
GSK-3β, sequence (P49841 whole entry): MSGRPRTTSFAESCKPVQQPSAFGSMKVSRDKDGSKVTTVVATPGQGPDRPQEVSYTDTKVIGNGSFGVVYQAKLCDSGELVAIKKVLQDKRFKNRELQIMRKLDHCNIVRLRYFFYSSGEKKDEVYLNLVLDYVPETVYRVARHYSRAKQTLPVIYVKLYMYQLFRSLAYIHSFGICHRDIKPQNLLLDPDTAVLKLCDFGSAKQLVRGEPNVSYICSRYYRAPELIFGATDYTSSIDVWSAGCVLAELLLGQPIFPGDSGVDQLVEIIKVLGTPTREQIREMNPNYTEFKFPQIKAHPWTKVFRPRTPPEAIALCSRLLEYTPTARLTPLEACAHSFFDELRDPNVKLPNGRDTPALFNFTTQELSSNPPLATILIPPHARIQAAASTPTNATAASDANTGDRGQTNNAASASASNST
recombinant CK2 (α2β2 tetramer), sequence (P68400 whole entry): as the sequence (P68400 whole entry) above
recombinant CK2 (α2β2 tetramer), sequence (P67870 whole entry partner): as the sequence (P67870 whole entry partner) above
CKIα, sequence (P48729 whole entry, species assumed): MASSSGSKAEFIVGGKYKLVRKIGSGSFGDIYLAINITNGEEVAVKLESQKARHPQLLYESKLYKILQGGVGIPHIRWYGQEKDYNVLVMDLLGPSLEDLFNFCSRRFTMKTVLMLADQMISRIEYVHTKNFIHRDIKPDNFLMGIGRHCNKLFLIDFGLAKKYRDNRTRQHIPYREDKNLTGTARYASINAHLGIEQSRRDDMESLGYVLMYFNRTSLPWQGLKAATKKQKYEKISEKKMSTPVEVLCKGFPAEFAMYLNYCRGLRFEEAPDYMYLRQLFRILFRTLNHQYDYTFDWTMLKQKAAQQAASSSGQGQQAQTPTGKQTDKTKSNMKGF

## Cc1cc2sc(NC(=O)Cc3ccccc3)nc2cc1Cl [LH846, reference compound]
CK2 [1]
  Phosphorylation of CK2 substrates (anti-phospho CK2 substrate antibody): neither the CKIδ inhibitor LH846 nor the GSK-3 inhibitor CHIR-99021 altered the CK2-specific phosphorylation pattern

## CN(C)c1nc2c(Br)c(Br)c(Br)c(Br)c2[nH]1 [DMAT, reference compound]
Bmal1-dLuc U2OS cells; vs DMSO control
  Effect on luminescence (reporter signal intensity): severe reduction in luminescence

## COc1cc(/C(C)=N/n2c(SC)nnc2-c2ccccc2)c(Br)cc1O [compound 27]
CK2 [2]; in vitro CK2 kinase assay (fig. S5)
  CK2 inhibitory activity in vitro: complete loss of CK2 inhibition

## O=C(O)c1ccc2c(c1)nc(Nc1cccc(Cl)c1)c1ccncc12 [CX-4945, reference compound]
Bmal1-dLuc U2OS cells; vs DMSO control
  Effect on luminescence (reporter signal intensity): severe reduction in luminescence
Caki-2
  Cell growth: inhibited growth
A704
  Cell growth: less of an effect
ACHN
  Cell growth: less of an effect

## COc1cc(/C=N/n2c(SC)nnc2-c2ccccc2)c(Br)cc1O [GO289]
OCI-AML3
  Cell growth: sensitive to GO289
[3]
  Effect on circadian period: lengthened periods
PER2
  Phosphorylation of PER2 T12/S13 and S53 (previously reported CK2 sites): either unchanged or up-regulated
[4]
  Period lengthening of Bmal1-Luc rhythms in Per2 knockout vs wild-type cells: slightly enhanced
Bmal1-dLuc U2OS cells
  Effect on circadian period: dose-dependent lengthening of circadian period
Bmal1-dLuc U2OS cells; vs DMSO control
  Effect on luminescence (reporter signal intensity): little effect on luminescence
  Lengthening of circadian period: more than 12 hours
[5]
  Luminescence intensity of Per2::Luc reporter: severe reduction in luminescence
A498
  Cell growth: strongly inhibited
Per2-dLuc U2OS cells
  Effect on circadian period: dose-dependent lengthening of circadian period
Caki-2
  Cell growth: strongly inhibited
[6]
  Effect on the activity of 59 kinases: only a moderate or minor effect
[7]
  Effect on circadian period: lengthened circadian period
MLL-AF9 leukemia cells
  Cell growth: significantly reduced growth
CK2 [8]
  Cellular CK2 activity (anti-phospho CK2 substrate antibody): Inhibition of cellular CK2 activity
RCC4+vec
  Cell growth: less affected
PKA (protein kinase A)
  Signal of anti-phospho PKA substrate antibody: not affected by GO289
CK2 [2]
  pIC50: 8.15
CKIα
  Effect on CKIα activity in vitro: minor effects
CLK2
  pIC50: < 4.30
RCC4+VHL
  Cell growth: less affected
PIM2
  pIC50: 4.89
PIM2; PIM2 IC50 relative to CK2 IC50
  IC50 ratio against CK2 over PIM family kinase (PIM2): > 1000
GSK-3β
  Effect on GSK-3β activity: minor effect
[9]
  Competition of protein interactions with affinity probe: blocked by free GO289
[10]
  Effect on circadian period: lengthened periods
[11]
  Competition of CK2 interaction with affinity probe: blocked by increasing concentrations of free GO289
[12]
  Cell growth: much less affected
769-P
  Cell growth: strongly inhibited
CKIδ
  Effect on CKIδ activity in vitro: minor effects
CK2 [1]
  Phosphorylation of CK2 substrates (anti-phospho CK2 substrate antibody): reduced by GO289 in a dose-dependent manner
A704
  Cell growth: less affected
BMAL1 S90
  BMAL1 S90 phosphorylation (immunoblot): down-regulation
CRY1
  CRY1 stabilization in cell-based degradation assay: no stabilization of CRY1
786-O
  Cell growth: less affected
ACHN
  Cell growth: less affected
